The data set can be described thus: Toxicity liver stage against HepG2, at 10uM. It is filed as cell-based. Details: test concentration 10 uM, cell line HepG2-A16-CD81EGFP. The conditions noted are these: human, HepG2-A16-CD81EGFP cells; read-out: INHIBITION
A digest of the protocol:
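Uninfected HepG2-A16-CD81EGFP cells, 3 × 10^3 per well, 1536-well, plated on prespotted compound at 10 μM final, parasite-free screening media added to match infected plates; puromycin 10 μM positive, DMSO 0.5% negative; run in parallel with 48 h PbLuc assay at 37 °C, 5% CO2; viability by CellTiter-Glo luminescence, normalized to controls.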
On to `CC(C)Cc1cc(C(=O)O)nc2[nH]c(=O)[nH]c(=O)c12`, for which the cytotoxicity at 10 µM was -0.508%. With `O=C(Nc1cccnc1-n1cc(Cl)cn1)C1CC1` the figure was -42.7%; with `Cc1cc(C)nc(NCCC(=O)NCCn2ccc3ccccc32)n1`, -34.2%. For the compound `CCS(=O)(=O)N1CC(c2nc(-c3ccncc3)no2)C1`, the cytotoxicity at 10 µM was -5.86%. With `O=C(CN1C(=O)CCC1=O)NCCc1nc(C2CC2)cc(C(F)(F)F)n1` the figure was -2.02%; with `CC(C)CNC(=O)N1C[C@H]2CC[C@@]3(N=C(c4ccccc4)NC3=O)[C@H]2C1`, -5.82%; with `Cn1cc(CN2CCC3(CC2)CCN(Cc2ccccn2)CC3)cn1`, 9.84%. For `COCCC(=O)N1C[C@@H]2COC[C@]2(COCc2cccnc2)C1`, the cytotoxicity at 10 µM is -4.23%. Take `CN1CCN(c2ncc3c(=O)n(Cc4ccco4)ccc3n2)CC1`: the cytotoxicity at 10 µM was -15.1%. For `Cc1noc(C)c1CC(=O)N1CC[C@@](C)(O)[C@H](Oc2ccccc2)C1`, the cytotoxicity at 10 µM was 0.935%. The same measure for `COc1ccc2c(c1)C(=O)NC1(CC2)CCN(Cc2ccccc2)C1` (stereo not given): 0.585%; for `CC(C)Nc1cccc(CC2CCN(S(C)(=O)=O)CC2)n1`: -22.3%; for `CNc1cc(C2CN(Cc3csc(C)n3)CCO2)nc(C)n1` (stereo not given): -1.6%.

On to `Cc1nccc(C2CCCCN2Cc2ccc(F)cc2)n1` (stereo not given), for which the cytotoxicity at 10 µM was -6.06%. The same measure for `CC(C)NC(=O)C1(Cc2ccccc2-c2cccs2)CCNC1` (stereo not given): -42%. The same measure for `COc1cccc(CN2CC[C@H](NC(C)=O)[C@@H](O)CC2)c1F`: -8.63%. As for `O=C(c1ccncc1)N1CCCC1c1nc(O)cc(-c2ccccn2)n1` (stereo not given), the cytotoxicity at 10 µM was -9.08%. As to `COc1ncc(CN2CCOC(C)(C(=O)N3CCOCC3)C2)cn1` (stereo not given), the cytotoxicity at 10 µM was -9.49%. With `CNc1cccc(C2CCCN(C(=O)c3coc(C)n3)C2)n1` (stereo not given) the figure was -11.7%; with `Cc1ccn(CCC(=O)N2CCCC(Cc3cccnc3)C2)n1` (stereo not given), -4.47%; with `C[C@]1(O)CN(CC(=O)N2CCCC2)CC[C@@H]1Oc1cccc(F)c1`, -19.1%. The same measure for `COc1ccc(C(C)NCc2cscn2)cc1Cn1cccn1` (stereo not given): 3.01%. The same measure for `CCN(CCNS(=O)(=O)N1CCOCC1)C(=O)OC(C)(C)C`: 19.9%; for `CN(CCOCC1CC1)C(=O)Nc1ccc([S+](C)[O-])c(F)c1` (stereo not given): -1.7%.

`NS(=O)(=O)CCCNC(=O)c1cnc(-c2ccsc2)s1`: the cytotoxicity at 10 µM was -9.59%.

For the compound `COC(=O)c1cccc(CNC(=O)NCCC(F)(F)F)c1`, the cytotoxicity at 10 µM was -0.247%. With `N#Cc1ccc(NCC(=O)Nc2ccn(Cc3cccnc3)n2)cc1` the figure was -11.2%; with `COCCN(Cc1cccc(C#N)c1)Cc1nc(C)no1`, 1.18%.

For the compound `CC(C)c1noc(CCC(=O)Nc2cc(C(F)(F)F)c[nH]c2=O)n1`, the cytotoxicity at 10 µM was -0.387%. The same measure for `CC(=O)N(c1ccc(C)cc1)c1nc(CN2CCCCC2C)cs1` (stereo not given): -5.65%; for `N#Cc1cc(N2CCC(CS(N)(=O)=O)CC2)c2ccccc2n1`: -11.4%. The same measure for `CC(c1cccnc1)N1CCN(CCCC#N)CC1` (stereo not given): 10.3%. With `CN(C(=O)CCNC(=O)C1COc2ccccc21)c1ccccc1` (stereo not given) the figure was -7.53%.

On to `COc1ccc(CNc2cccnc2-n2cccn2)c(OC)c1OC`, for which the cytotoxicity at 10 µM was 5.69%. As to `CN1CC(C(=O)NCc2ccc(OCc3cccnc3)cc2)CC1=O` (stereo not given), the cytotoxicity at 10 µM was determined as 17.7%. For `Cc1nccc(CNS(=O)(=O)N(C)Cc2ccc(Cl)cc2)n1`, the cytotoxicity at 10 µM was determined as 29.5%. With `COC1CCN(CCNc2ncc(Br)cc2C)CC1` the figure was -13.9%; with `CN(C)C(CNC(=O)NCCc1cccc(O)c1)c1ccco1` (stereo not given), -4.36%.

For `CCCS(=O)(=O)N1CCC(NC(=O)c2cc(C)c(CC)s2)CC1`, the cytotoxicity at 10 µM is 18.4%. With `CS(=O)(=O)NCC(=O)N1CCCC1c1noc(C2CC2)n1` (stereo not given) the figure was 14.2%. In the case of `Cc1cccc(N2CCOCC3(C2)CN(c2cccnc2)C(=O)CO3)n1` (stereo not given), the cytotoxicity at 10 µM was -4.96%. With `O=C(c1cnccn1)N1CCC2(CC1)CC(Oc1ccccc1)CO2` (stereo not given) the figure was 2.74%; with `Nc1nccc(-c2c[nH]nc2C2CCCCC2)n1`, 36.5%. As to `c1ccc2c(c1)CC(N1CCCC(NCc3cccc4nonc34)C1)C2` (stereo not given), the cytotoxicity at 10 µM was -1.98%. Turning to `CCC(C)N(Cc1cnc(NCC(=O)O)nc1)Cc1ccsc1` (stereo not given), the cytotoxicity at 10 µM was determined as 0.866%. The same measure for `CC(=O)N[C@@H]1CN(S(=O)(=O)Cc2ccccc2)C[C@H]1C(C)C`: -5.61%; for `Cc1cc(CN2CCN(CC3CC3)[C@@H]3CS(=O)(=O)C[C@@H]32)ccc1F`: -1.37%. Turning to `O=C(N1CC(c2cccnc2)C1)C1(c2ccc(F)cc2)CCOCC1`, the cytotoxicity at 10 µM is -14.5%. With `CCOc1ccccc1C(C(=O)O)N(C)CC1CCOCC1` (stereo not given) the figure was -4.36%; with `CC(=O)N1CCc2c(nc(N(C)C)nc2N(C)CC2CCCO2)C1` (stereo not given), 1.9%; with `CSCC(=O)N1CCCC(CO)(CC2CC2)C1` (stereo not given), 4.38%. Regarding `O=C(O)C1c2nc[nH]c2CCN1Cc1cc(-c2ccccc2)no1` (stereo not given), the cytotoxicity at 10 µM is -11.4%. With `CCOc1cc2c(cc1CN1CCC3(CCCNC3=O)C1)CCC2` (stereo not given) the figure was 14.9%; with `Cc1nnc(N2CCN(C)C3(CCC(=O)N(CCO)CC3)C2)s1` (stereo not given), -9.2%; with `CSCCc1n[nH]c2c1CN(S(=O)(=O)c1c(C)nn(C)c1C)CC2`, 7.66%. The same measure for `CCOC(=O)C1(Cc2cccc(OC)c2)CCCN(Cc2ncc[nH]2)C1` (stereo not given): 3.86%; for `Cc1noc(C)c1C(=O)N(Cc1ccsc1)CC1CCCO1` (stereo not given): 3.91%; for `Cc1ccccc1CSc1nc(N)cc(N2CCCC(C(N)=O)C2)n1` (stereo not given): -2.32%. Take `Cc1cc(N2CCC(c3ncc[nH]3)CC2)c2ccccc2n1`: the cytotoxicity at 10 µM was -9.74%. As to `CCOC(=O)CNC(=O)N1CCc2onc(-c3ccc(Cl)cc3)c2C1`, the cytotoxicity at 10 µM is -43.4%. With `CN(Cc1noc2c1CCCC2)C(=O)Cn1c(=O)cnc2ccccc21` the figure was -38.9%; with `O=C1CCCN1CCC1CCN(C2CCCNC2)CC1` (stereo not given), 2.37%; with `Cc1cc(C2CCC2)nc(N(C)Cc2cc(-c3ccccn3)no2)n1`, 21.2%. The same measure for `COc1ccc(CN2CCCn3cncc3C2)cc1Cn1cncn1`: 5.63%. With `O=C(c1ccc2cccnc2n1)N(Cc1ccsc1)CC1CCCO1` (stereo not given) the figure was -15.1%; with `OC1(CN2CCN(c3cccc(C(F)(F)F)c3)CC2)CNCCOC1` (stereo not given), -5.13%; with `CN1CCCN(c2nccc(-c3cc(C(=O)O)ccn3)n2)CC1`, 13.1%. For `CC(C)COc1cccc(-c2nc3c([nH]2)CCNC3)c1`, the cytotoxicity at 10 µM came to 4.48%. For the compound `CN(CC(=O)N1CC(C)(C)[C@](O)(C2CC2)C1)Cc1ccncc1`, the cytotoxicity at 10 µM was -44.1%. The same measure for `CCc1ccc(CN(C)c2cc(COC)nc3ccnn23)cc1`: 3.52%; for `CN(C)C(=O)c1cccc(CN2CCOC(Cn3cncn3)C2)c1` (stereo not given): -3.75%; for `CC(C)c1nccn1C1CCCN(C(=O)c2nccnc2N)C1` (stereo not given): 0.0264%.

Regarding `CC(C)c1nc(C2CCCN2C(=O)c2cnc[nH]2)no1` (stereo not given), the cytotoxicity at 10 µM is -6.49%. With `CSc1ccc(Cl)c(C(=O)N2CCCC(CNS(C)(=O)=O)C2)c1` (stereo not given) the figure was -5.92%; with `Cc1nc(NCc2ccc(F)cc2)cc(C2CCCN2)n1` (stereo not given), -3.27%. With `Cc1cnc(CCNc2cccc(CC3CCCNC3)n2)s1` (stereo not given) the figure was -3.02%; with `Cc1nccn1CCCn1cncc1-c1ccc2c(c1)CCCN2C`, -4.7%. Take `COc1ncc(CN2C[C@@H]3CC[C@@](O)(c4ccc(C)cn4)[C@@H]3C2)cn1`: the cytotoxicity at 10 µM is -10.3%.

`CCn1cncc1CN(Cc1ccc(OC)cc1OC)CC1CCCO1` (stereo not given): the cytotoxicity at 10 µM is -18%. The same measure for `Cn1cc(CN2CCO[C@@H]3CN(C4CCCC4)C[C@@H]3C2)cn1`: -4.8%; for `CCN1CCC2(CC1)CC(NC(=O)c1csnn1)c1ccccc1O2` (stereo not given): -116%; for `COc1ccccc1OCCc1cc(C2CCNC2)n[nH]1` (stereo not given): -17.1%. With `CO[C@H]1CCN(Cc2ccoc2)C[C@@H]1Cc1ccccc1` the figure was -11.9%; with `Cc1cncc(C(=O)N2CCC3(CCCN(c4nncs4)C3)C2)c1` (stereo not given), -99.4%. The same measure for `c1csc(CN2CCO[C@H]3[C@H](OCC4CCCC4)CC[C@@H]32)n1`: 6.09%; for `c1csc(NCc2n[nH]c3c2CCN(CC2CC2)C3)n1`: -0.733%. For the compound `Cc1ncccc1NC(=O)[C@@H]1CCO[C@@H]2CCN(c3ccccc3)C[C@@H]21`, the cytotoxicity at 10 µM is 6.7%. With `c1coc(CN2C[C@@H]3OCCN(CC4CCCO4)[C@@H]3C2)c1` (stereo not given in full) the figure was -83.1%; with `CNC(=O)NCC1CCC2(CCN(C(=O)c3cccnc3)CC2)CO1` (stereo not given), -94.9%; with `CN1CC(=O)N(c2ccccc2)CC12CCN(CCO)C2` (stereo not given), 3.16%. Regarding `CN(Cc1ccco1)C[C@H]1OC[C@@H]2CCN(Cc3cccnc3)C[C@@H]21`, the cytotoxicity at 10 µM is -7.9%. The same measure for `O=C([C@H]1C[C@H]2CN(c3ncc(F)cn3)C[C@@H]1O2)N1CCCC1`: -115%; for `CC(C)=CCN1C[C@@H]2CC[C@H]1CN(C(=O)CCc1nnc(C)[nH]1)C2`: -6.57%. With `Cc1cnccc1CN1Cc2ccccc2OC2(CCC(CO)CC2)C1` (stereo not given) the figure was -8.83%; with `CCOc1ccccc1CCn1cc2[nH]cccc-2c1=O`, 13.6%.

Values taken from ChEMBL document CHEMBL4513216, “Probing the Open Global Health Chemical Diversity Library for Multistage-Active Starting Points for Next-Generation Antimalarials” (ACS Infect Dis, 2020).
